In data set [1] the test system is HIV-1(IIIB). As to the kind of experiment: Inhibition of HIV-1. Format: cell-based, Human immunodeficiency virus type 1. Conditions: relative to 8.
In the next data set the test system is HIV-2(ROD). Conditions: read-out: EC50 HIV-2(ROD); CEM cells; racemic mixture; ref [1]; cited from earlier work.
In data set [2] the test system is HIV-1(IIIB). Conditions: ref [1], cited from earlier work; for EC50: read-out: EC50 HIV-1(IIIB), CEM cells.
Data set [3] relates to human T-lymphocyte (CEM) cells. Conditions: mock-infected CEM cells; racemic mixture; ref [1]; cited from earlier work.
Another data set has as its target recombinant HIV-2 RT (Human immunodeficiency virus type 2 subtype A, UniProt P04584). The data set can be described thus: Anti-reverse transcriptase assay, HIV-2 RT. Format: biochemical, HIV-2(ROD). The method in brief: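 Recombinant RT derived from HIV-2(ROD). Substrate was [8-3H]dGTP (2.5 μM) on poly(C).oligo(dG)12–18 (0.1 mM), with inhibitor at various concentrations. Incubated 37 °C for 30 min, then stopped with yeast RNA and trichloroacetic acid in Na4P2O7 and held on ice 30 min. Acid-insoluble radioactivity was counted; IC50 was the concentration giving 50% inhibition of RT activity.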

The test system of data set [4] is human T-lymphocyte (CEM) cells. As to the kind of experiment: Cytostatic activity in mock-infected CEM cells. The format is cell-based. Particulars: concentration required to reduce mock-infected CEM cell viability by 50%. The method in brief: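 Mock-infected CEM cell cultures were run alongside the HIV-infected CEM cultures. CC50 was the compound concentration inhibiting CEM cell proliferation by 50%.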

Read-outs that look alike come from different tables or passages of the source. Where only a bound is given, the exact number is not on record here.

Sequence of recombinant HIV-2 RT (P04584 613-1171 limits assumed): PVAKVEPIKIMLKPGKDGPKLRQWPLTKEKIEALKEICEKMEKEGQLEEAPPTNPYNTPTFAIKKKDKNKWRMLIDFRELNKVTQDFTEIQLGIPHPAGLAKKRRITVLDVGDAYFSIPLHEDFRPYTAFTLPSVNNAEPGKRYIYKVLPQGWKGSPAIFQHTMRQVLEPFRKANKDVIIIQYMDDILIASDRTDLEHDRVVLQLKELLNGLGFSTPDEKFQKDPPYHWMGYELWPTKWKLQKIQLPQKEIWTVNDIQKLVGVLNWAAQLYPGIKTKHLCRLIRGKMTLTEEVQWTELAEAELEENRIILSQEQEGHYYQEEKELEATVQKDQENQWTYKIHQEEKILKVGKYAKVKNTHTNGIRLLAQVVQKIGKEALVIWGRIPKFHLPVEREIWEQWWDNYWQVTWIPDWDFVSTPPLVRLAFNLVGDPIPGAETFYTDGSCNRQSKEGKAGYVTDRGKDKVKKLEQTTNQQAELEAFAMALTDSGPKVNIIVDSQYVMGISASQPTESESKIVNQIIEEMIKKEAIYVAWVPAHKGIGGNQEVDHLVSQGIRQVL
Sequence of recombinant HIV-2 RT (P04584 613-1051 partner limits assumed): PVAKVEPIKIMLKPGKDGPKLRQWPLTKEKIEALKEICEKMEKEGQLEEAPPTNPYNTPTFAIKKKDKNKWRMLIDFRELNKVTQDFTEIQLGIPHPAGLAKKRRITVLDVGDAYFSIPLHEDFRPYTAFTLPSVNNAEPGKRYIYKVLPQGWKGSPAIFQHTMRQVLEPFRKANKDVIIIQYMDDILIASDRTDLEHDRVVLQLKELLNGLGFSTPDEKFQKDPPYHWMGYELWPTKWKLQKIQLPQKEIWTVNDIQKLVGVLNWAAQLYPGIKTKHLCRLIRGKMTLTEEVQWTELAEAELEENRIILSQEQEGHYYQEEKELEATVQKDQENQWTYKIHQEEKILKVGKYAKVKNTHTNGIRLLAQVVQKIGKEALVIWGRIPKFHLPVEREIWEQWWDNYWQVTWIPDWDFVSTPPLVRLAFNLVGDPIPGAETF

For the compound `Cc1ccnc(N2C(=O)CSC2C23CC4CC(CC(C4)C2)C3)n1` (stereo not shown) [Compound 10, 2-Adamantan-1-yl-3-(4-methylpyrimidin-2-yl)-thiazolidin-4-one], the “fold reduction in antiviral potency (anti-HIV-1)” value in the data set with HIV-1(IIIB) [1] came out at 6 fold.
Consider `Cc1cc(C)nc(N2C(=O)CSC2CC23CC4CC(CC(C4)C2)C3)n1` (stereo not shown) [Compound 12, 2-Adamantan-1-ylmethyl-3-(2,6-methylpyrimidin-2-yl)-thiazolidin-4-one], for which the “fold reduction in antiviral potency (anti-HIV-1)” value in the data set on HIV-1(IIIB) [1] was determined as 13 fold.
Consider `Cc1cc(C)nc(N2C(=O)CSC2C23CC4CC(CC(C4)C2)C3)c1` (stereo not shown) [Compound 7, 2-adamantan-1-yl-3-(4,6-dimethylpyridin-2-yl)-thiazolidin-4-one], for which the EC50 with HIV-2(ROD) was greater than 12 µM; in the data set with HIV-1(IIIB) [2], 0.35 ± 0.175 µM. For the same compound, the CC50 in data set [3] was 42 ± 8.1 µM.
With `Cc1cc(C)nc(N2C(=O)CS[C@@H]2C23CC4CC(CC(C4)C2)C3)c1` (single isomer, unassigned; (+)) [7 (R enantiomer), (+)-2-adamantan-1-yl-3-(4,6-dimethyl-pyridin-2-yl)-thiazolidin-4-one, reference compound], the IC50 on recombinant HIV-2 RT was greater than 600 µM. The EC50 in the data set on HIV-1(IIIB) [2] was 0.178 µM.
As to `O=C1CSC(c2c(F)cccc2F)N1CC12CC3CC(CC(C3)C1)C2` (stereo not shown) [Compound 28, 3-Adamantan-1-ylmethyl-2-(2,6-difluorophenyl)-thiazolidin-4-one], at recombinant HIV-2 RT, the IC50 is greater than 600 µM.
On to `O=C1CSC(c2c(Cl)cccc2Cl)N1CCC12CC3CC(CC(C3)C1)C2` (stereo not shown) [Compound 25, 3-(2-Adamantan-1-ylethyl)-2-(2,6-dichlorophenyl)-thiazolidin-4-one], for which the IC50 at recombinant HIV-2 RT is greater than 600 µM.
Turning to `O=C1CSC(c2c(F)cccc2F)N1CCC12CC3CC(CC(C3)C1)C2` (stereo not shown) [Compound 29, 3-(2-Adamantan-1-ylethyl)-2-(2,6-difluorophenyl)-thiazolidin-4-one], the half-inhibitory concentration (IC50) on recombinant HIV-2 RT is no less than 600 µM.
“2-Adamantan-1-ylmethyl-3-(2-dimethylaminoethyl)-thiazolidin-4-one [Compound 20]” returned a CC50 in data set [4] of 43 ± 20.1 µM.
On to `Cc1cc(C)nc(N2C(=O)CSC2C23CC4CC(CC(C4)C2)C3)c1` (single isomer, unassigned) [levo isomer], for which, in the data set with HIV-1(IIIB) [2], the “fold less active than the (+)-isomer (anti-HIV-1 activity)” value is recorded as “more than 60 fold”.
As to `O=C1CSC(c2c(Cl)cccc2Cl)N1CC12CC3CC(CC(C3)C1)C2` (stereo not shown) [Compound 24, 3-Adamantan-1-ylmethyl-2-(2,6-dichlorophenyl)-thiazolidin-4-one], the IC50 at recombinant HIV-2 RT is no less than 600 µM.
